Most compounds without a hit are left out; they make up all but 2.6% or so of the library.
EP2 mod = EP2 receptor modulators, cAMP readout, primary screen, cell-based, HTRF cAMP, PGE2 stimulation | EP2-expressing cells, cAMP HTRF FRET, PGE2 co-stimulation | induction, % at 25 µM | actives 0.83% (n = 260,000) | AID 940, 2007;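 active = compounds whose cAMP rise, as percent of the full-agonist control response, exceeds 60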;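 also: rat C6 glioma line stably carrying human EP2 under a CMV promoter; the protocol text gives 20 µM as final concentration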
Target sequence (P43116 whole entry, looked up): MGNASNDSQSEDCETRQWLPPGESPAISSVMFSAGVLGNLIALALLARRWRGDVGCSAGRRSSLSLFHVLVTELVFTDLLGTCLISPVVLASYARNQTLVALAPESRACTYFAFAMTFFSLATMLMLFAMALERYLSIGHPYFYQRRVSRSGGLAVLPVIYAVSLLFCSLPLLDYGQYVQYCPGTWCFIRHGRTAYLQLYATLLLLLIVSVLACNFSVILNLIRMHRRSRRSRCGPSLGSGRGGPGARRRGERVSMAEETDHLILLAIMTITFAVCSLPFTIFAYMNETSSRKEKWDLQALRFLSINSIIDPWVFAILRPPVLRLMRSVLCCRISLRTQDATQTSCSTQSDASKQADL
MC4R antagonist = MC4R antagonists of cAMP signaling, primary screen, cell-based, TR-FRET, antagonist arm of biased-ligand search | Melanocortin receptor 4 (Homo sapiens), P32245 | MC4R-expressing cells, MTII-stimulated cAMP, LANCE TR-FRET | inhibition, % at 6.5 µM | actives 0.48% (n = 360,000);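 active = inhibition above its plate's cutoff, the mean of tested wells on that plate plus 3 SD, cut at about 29% in these data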
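Assay system: U2OS-MC4R stable cell line; Also added: Melanotan II; Technique: Eu-cAMP/anti-cAMP TR-FRET, emission 671 nm; Times: 30-min compound, 1-h challenge, 1-h detection, room temperature.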
Granule exo inh = LAMP-1 surface exposure blockers, TALL-104 cells – cell-based, flow cytometry, MLPCN library, primary screen. TALL-104 LAMP-1 surface exposure; cells stimulated with thapsigargin and PMA. inhibition, % at 10 µM. actives 0.66% (n = 360,000);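 active = inhibition above about 55%, limit read from the data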
T cell modulator = modulators of CD8 T cell-vesicle binding, primary screen, mouse 2C CD8+ T cells, flow cytometry. response (vesicle binding), % at 7 µM. AID 2052, 2009. 2C CD8+ T cell-vesicle binding; active compounds read low. actives 0.068% (n = 330,000);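 active = response, share of CD8 T cells binding vesicles, and their 90th percentile fluorescence all below set limits, cut at about 80% in these data, passing the limit was not always enough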;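 also: values below 100% mean blocked vesicle binding to the CD8+ T cells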
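Incubation: binding step 1.5 h, 37 °C, antibody labelling 20 min, ice; system: murine 2C transgenic CD8+ T lymphocytes; technique: cytometric PE anti-B7-1 and Alexa647 anti-CD8 signals after 1% paraformaldehyde fixation; also added: QL9-charged Drosophila Ld/ICAM-1/B7-1 vesicles; control set: naked versus QL9-loaded vesicles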
EP2 antag = human EP2 receptor antagonists, primary screen, TR-FRET cAMP, C6 glioma cells | Prostaglandin E2 receptor EP2 subtype (Homo sapiens), P43116 | C6 glioma cells expressing human EP2; cells stimulated with saturating PGE2 | inhibition, % at 25 µM | actives 0.52% (n = 260,000);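 active = percent inhibition above 40 after rounding to a whole number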;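 also: rat C6 glioma host cells with rolipram phosphodiesterase inhibitor present; the protocol text gives 20 µM as final concentration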
MC4R ag barr = MC4R agonists recruiting beta-arrestin, primary screen, cell-based, luminescence, agonist arm of biased-ligand search; actives 0.98% (n = 360,000); AID 540308, 2011; U2OS MC4R beta-arrestin complementation; percent of melanotan II response, DMSO zero; activation, % at 8.9 µM;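 active = activation above a per-plate cutoff, the mean activation of sample wells on that plate plus 3 SD, cut at about 8% in these data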
Exocytosis CP01 = inhibitors of lytic granule exocytosis, confirmation, TALL-104 cells, flow cytometry, Cherry Pick01; AID 651954, 2012; LAMP-1 externalization; stimulated with PMA plus thapsigargin; shares compounds with Granule exo inh; inhibition, % at 10 µM; actives 11% (n = 1,500); in the data active = inhibition above about 60%
Hits are given with their value.

For FC(F)(F)c1cc(CCN2C(=S)NC[C@@H]2CC2CCCCC2)cc(C(F)(F)F)c1 the results were EP2 mod inactive, MC4R antagonist inactive, Granule exo inh 85.8, T cell modulator inactive, EP2 antag inactive, MC4R ag barr inactive and Exocytosis CP01 inactive.
Screening CN(C)C(=O)c1ccc2c(c1[N+](=O)[O-])C(=O)c1ccccc1C2=O returned EP2 mod inactive, MC4R antagonist inactive, Granule exo inh inactive, T cell modulator inactive, EP2 antag inactive and MC4R ag barr inactive.
For Cc1ccccc1N(CC(=O)NC(C)(C)C)C(=O)CCC(=O)Nc1nccs1 the results were EP2 mod inactive, MC4R antagonist inactive, Granule exo inh inactive, T cell modulator inactive, EP2 antag inactive and MC4R ag barr inactive.
For CCN1CCN(c2ccc(NC(=O)CCc3c(C)nc4c(-c5ccc(F)cc5)c(C)nn4c3C)cc2)CC1 the results were EP2 mod inactive, MC4R antagonist inactive, Granule exo inh 57.2, T cell modulator inactive, EP2 antag inactive, MC4R ag barr inactive and Exocytosis CP01 inactive.
For O=C(Nc1ccncc1)C1c2ccccc2Oc2ccccc21 the results were EP2 mod inactive, MC4R antagonist inactive, Granule exo inh inactive, T cell modulator inactive, EP2 antag inactive and MC4R ag barr inactive.
For C/C(=N\NC(=O)CNc1cccc(Cl)c1C)c1cccs1 the results were EP2 mod inactive, MC4R antagonist inactive, Granule exo inh inactive, T cell modulator inactive, EP2 antag inactive and MC4R ag barr inactive.
Cc1ccc(S(=O)(=O)N2CCN(C)CC2)cc1C(N)=O was read as EP2 mod inactive and EP2 antag inactive.
`CC(C)(C)c1nnc(NS(C)(=O)=O)s1` gave MC4R antagonist inactive, Granule exo inh inactive, T cell modulator inactive and MC4R ag barr inactive.
Cc1ccc(SCCCn2cnc3ccccc3c2=O)cc1 was read as EP2 mod inactive, MC4R antagonist inactive, Granule exo inh inactive, T cell modulator inactive, EP2 antag inactive and MC4R ag barr inactive.
COc1cc(NC(=O)c2cccs2)c(OC)cc1NC(=O)CCC(=O)Nc1cccc2ncccc12 was read as EP2 mod inactive, MC4R antagonist inactive, Granule exo inh 60.3, T cell modulator inactive, EP2 antag inactive, MC4R ag barr inactive and Exocytosis CP01 inactive.
For CN1CCN(CCCNC(=O)c2ccc(/C=C3\Sc4ccccc4N(Cc4ccc(F)cc4)C3=O)cc2)CC1 the results were EP2 mod inactive, MC4R antagonist inactive, Granule exo inh 64.3, EP2 antag inactive, MC4R ag barr inactive and Exocytosis CP01 76.6.
For CC(C)=CCC/C(C)=C/C=N/NC(=O)c1cccc([N+](=O)[O-])c1 the results were EP2 mod inactive, MC4R antagonist inactive, Granule exo inh inactive, T cell modulator inactive, EP2 antag inactive and MC4R ag barr inactive.
`CCOC(=O)N1CCN(CC(O)COc2c(C)cc(C)cc2C)CC1` (stereo not drawn) gave MC4R antagonist inactive, Granule exo inh 62.3, T cell modulator inactive, MC4R ag barr inactive and Exocytosis CP01 inactive.
For CC12C(=O)N(NC(=O)c3ccncc3)C(=O)C1C1C=CC2C1 (stereo not drawn) the results were EP2 mod inactive, MC4R antagonist inactive, Granule exo inh inactive, T cell modulator inactive, EP2 antag inactive and MC4R ag barr inactive.
`CCOc1cccc(-c2nnc3n2N=C(c2cc(OC)ccc2OC)CS3)c1` gave EP2 mod inactive, MC4R antagonist inactive, Granule exo inh 75.1, T cell modulator inactive, EP2 antag inactive, MC4R ag barr inactive and Exocytosis CP01 inactive.
For Cc1ccc(-c2cc(C(=O)Nc3cccnc3)c3ccccc3n2)o1 the results were EP2 mod inactive, MC4R antagonist inactive, Granule exo inh 82.2, T cell modulator inactive, EP2 antag inactive, MC4R ag barr inactive and Exocytosis CP01 inactive.
